Results as given in ChEMBL document CHEMBL3046880, “Syntheses and herbicidal activities of novel triazolinone derivatives” (J Agric Food Chem, 2008).

Tests used:
[1] = system: Brassica juncea; test: Herbicidal activity against Brassica juncea assessed as growth inhibition at 150 g of active ingredient/ha administered using post-emergence treatment measured 15 days post treatment protocol under greenhouse conditions; type: functional
Procedure, shortened: (§1)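 Test agents were formulated as 100 g/L emulsified concentrates (DMF solvent, TW-80 emulsifier), diluted with water and sprayed postemergence on pot-grown weeds. Seeds were sown 1-3 cm deep in clay soil (pH 6.5, 1.6% organic matter, 37.3% clay, CEC […]) and grown at 15–30 °C in a greenhouse. Dicots were treated at the two-leaf stage. Untreated and DMF-treated plants served as controls. Activity was scored visually 15 days after treatment.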

[2] = system: Echinochloa crus-galli; test: Herbicidal activity against Echinochloa crus-galli (barnyard grass) assessed as growth inhibition at 150 g of active ingredient/ha administered using post-emergence treatment measured 15 days post treatment protocol under greenhouse conditions; type: functional; procedure, shortened: as §1
[3] = system: Gossypium hirsutum; test: Phytotoxicity against Gossypium hirsutum (cotton) plant assessed as growth inhibition at 450 g of active ingredient/ha administered using post-emergence treatment measured 30 days post treatment protocol under greenhouse conditions; type: organism-based; details: in vivo, other, 720 h
Procedure, shortened: (§2)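 Compounds were formulated as 100 g/L emulsified concentrates in DMF with TW-80 as emulsifier, then diluted with water to the required concentration. They were applied postemergence to pot-grown plants in a greenhouse. The soil was clay, pH 6.5, with 1.6% organic matter, 37.3% clay particles and CEC 12.1 mol/kg. Sulfentrazone served as the reference control.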

[4] = Phytotoxicity against Oryza sativa (rice) plant assessed as growth inhibition at 450 g of active ingredient/ha administered using post-emergence treatment measured 30 days post treatment protocol under greenhouse conditions; type: organism-based; details: in vivo, read-out: GI; procedure, shortened: as §2
[5] = system: Zea mays; test: Phytotoxicity against Zea mays (maize) plant assessed as growth inhibition at 450 g of active ingredient/ha administered using post-emergence treatment measured 30 days post treatment protocol under greenhouse conditions; type: organism-based; details: in vivo, other, 720 h; procedure, shortened: as §2
[6] = system: Zea mays; test: Phytotoxicity against Zea mays (maize) plant assessed as growth inhibition at 300 g of active ingredient/ha administered using post-emergence treatment measured 30 days post treatment protocol under greenhouse conditions; type: organism-based; details: in vivo, other, 720 h; procedure, shortened: as §2
[7] = system: Zea mays; test: Phytotoxicity against Zea mays (maize) plant assessed as growth inhibition at 150 g of active ingredient/ha administered using post-emergence treatment measured 30 days post treatment protocol under greenhouse conditions; type: organism-based; details: in vivo, other, 720 h; procedure, shortened: as §2
[8] = Phytotoxicity against Zea mays (maize) plant assessed as growth inhibition at 75 g of active ingredient/ha administered using post-emergence treatment measured 30 days post treatment protocol under greenhouse conditions; type: organism-based; details: in vivo, read-out: GI; procedure, shortened: as §2
[9] = Phytotoxicity against Oryza sativa (rice) plant assessed as growth inhibition at 75 g of active ingredient/ha administered using post-emergence treatment measured 30 days post treatment protocol under greenhouse conditions; type: organism-based; details: in vivo, read-out: GI; procedure, shortened: as §2
[10] = system: Setaria viridis; test: Herbicidal activity against Setaria viridis (green foxtail) assessed as growth inhibition at 37.5 g of active ingredient/ha administered using post-emergence treatment measured 15 days post treatment protocol under greenhouse conditions; type: functional; procedure, shortened: as §1
[11] = system: Digitaria sanguinalis; test: Herbicidal activity against Digitaria sanguinalis (hairy crabgrass) assessed as growth inhibition at 75 g of active ingredient/ha administered using post-emergence treatment measured 15 days post treatment protocol under greenhouse conditions; type: functional; procedure, shortened: as §1
[12] = system: Brassica juncea; test: Herbicidal activity against Brassica juncea assessed as growth inhibition at 37.5 g of active ingredient/ha administered using post-emergence treatment measured 15 days post treatment protocol under greenhouse conditions; type: functional; procedure, shortened: as §1
[13] = system: Senna tora; test: Herbicidal activity against Senna tora assessed as growth inhibition at 150 g of active ingredient/ha administered using post-emergence treatment measured 15 days post treatment protocol under greenhouse conditions; type: functional; procedure, shortened: as §1
[14] = system: Senna tora; test: Herbicidal activity against Senna tora assessed as growth inhibition at 37.5 g of active ingredient/ha administered using post-emergence treatment measured 15 days post treatment protocol under greenhouse conditions; type: functional; procedure, shortened: as §1
[15] = system: Chenopodium album; test: Herbicidal activity against Chenopodium album assessed as growth inhibition at 75 g of active ingredient/ha administered using post-emergence treatment measured 15 days post treatment protocol under greenhouse conditions; type: functional; procedure, shortened: as §1
[16] = system: Chenopodium album; test: Herbicidal activity against Chenopodium album assessed as growth inhibition at 37.5 g of active ingredient/ha administered using post-emergence treatment measured 15 days post treatment protocol under greenhouse conditions; type: functional; procedure, shortened: as §1
[17] = system: Amaranthus retroflexus; test: Herbicidal activity against Amaranthus retroflexus assessed as growth inhibition at 150 g of active ingredient/ha administered using post-emergence treatment measured 15 days post treatment protocol under greenhouse conditions; type: functional; procedure, shortened: as §1
[18] = system: Cerastium arvense; test: Herbicidal activity against Cerastium arvense assessed as growth inhibition at 75 g of active ingredient/ha administered using post-emergence treatment measured 15 days post treatment protocol under greenhouse conditions; type: functional; procedure, shortened: as §1
[19] = system: Cerastium arvense; test: Herbicidal activity against Cerastium arvense assessed as growth inhibition at 37.5 g of active ingredient/ha administered using post-emergence treatment measured 15 days post treatment protocol under greenhouse conditions; type: functional; procedure, shortened: as §1
[20] = system: Amaranthus retroflexus; test: Herbicidal activity against Amaranthus retroflexus assessed as growth inhibition at 75 g of active ingredient/ha administered using post-emergence treatment measured 15 days post treatment protocol under greenhouse conditions; type: functional; procedure, shortened: as §1
[21] = system: Brassica juncea; test: Herbicidal activity against Brassica juncea assessed as growth inhibition at 75 g of active ingredient/ha administered using post-emergence treatment measured 15 days post treatment protocol under greenhouse conditions; type: functional; procedure, shortened: as §1
[22] = system: Triticum aestivum; test: Phytotoxicity against Triticum aestivum (wheat) plant assessed as growth inhibition at 150 g of active ingredient/ha administered using post-emergence treatment measured 30 days post treatment protocol under greenhouse conditions; type: organism-based; details: in vivo, other, 720 h; procedure, shortened: as §2

With CCS(=O)(=O)Nc1cc(-n2nc(C)n(Cc3ccccc3/C(=N\OC)C(=O)OC)c2=O)c(F)cc1Cl the “growth inhibition (GI)” value [1] was over 80%, the “growth inhibition (GI)” value [2] was 50% and the Activity [3] was “Toxic”. The inhibition at 720 h [4] was 10%, the Activity [5] was “Toxic” and the Activity [6] was “Toxic”. For the same compound, the Activity [7] was “Toxic”, the inhibition at 720 h [8] was 40% and the inhibition at 720 h [9] was 0%. The “growth inhibition (GI)” value [10] was under 50%, the “growth inhibition (GI)” value [11] was 50% and the “growth inhibition (GI)” value [12] was over 80%. The “growth inhibition (GI)” value [13] was 100%, the “growth inhibition (GI)” value [14] was 50% and the “growth inhibition (GI)” value [15] was over 80%. The “growth inhibition (GI)” value [16] was 50%, the “growth inhibition (GI)” value [17] was 100% and the “growth inhibition (GI)” value [18] was 100%. For the same compound, the “growth inhibition (GI)” value [19] was over 80%, the “growth inhibition (GI)” value [20] was over 80% and the “growth inhibition (GI)” value [21] was over 80%. For the same compound, the Activity [22] was “Toxic”.
